Reference: ChEMBL document CHEMBL1828510, “Synthesis of 3-heteroarylthioquinoline derivatives and their in vitro antituberculosis and cytotoxicity studies” (Eur J Med Chem, 2011)
Values after ≈ are worked out from the molar mass of the structure shown.

Test system: Mycobacterium tuberculosis
Test: Antimycobacterial activity against multidrug-resistant Mycobacterium tuberculosis H37Rv after 28 days by agar dilution method
Assay type: functional
Conditions: 672 h
Summary of the method: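 Agar dilution on Middlebrook 7H11 agar with OADC, run in duplicate at pH 7.4. The clinical isolate was resistant to isoniazid, rifampicin, ethambutol and ciprofloxacin. Inoculum from fresh slants was set to 1 mg/mL wet weight in 0.05% Tween 80 saline, diluted 10^-2 to about 10⁷ cfu/mL, and spotted onto 10-fold serial drug dilutions. Incubated at 37 °C and read at 28 days. MIC is the lowest concentration giving complete (99%) growth inhibition.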

Q: For Cc1nnc(Sc2c(-c3ccccc3)nc3ccccc3c2-c2ccccc2)s1, which MIC is on record?
A: The MIC was 30.4 µM (≈ 12.5 µg/mL).

Q: Which MIC does the source give for Cc1ccc(-c2nc3ccccc3c(-c3ccccc3)c2Sc2nnc(C)s2)cc1 here?
A: Its MIC is 29.4 µM (≈ 12.5 µg/mL).

Q: Which MIC does the source give for Cc1nnc(Sc2c(-c3ccc(Cl)cc3)nc3ccccc3c2-c2ccccc2)s1 here?
A: Its MIC is 3.5 µM (≈ 1.56 µg/mL).

Q: How did the MIC turn out when Cc1nnc(Sc2c(-c3ccc(Br)cc3)nc3ccccc3c2-c2ccccc2)s1 was run?
A: The MIC was 3.2 µM (≈ 1.57 µg/mL).

Q: COc1ccc(-c2nc3ccccc3c(-c3ccccc3)c2Sc2nnc(C)s2)cc1 was tested. Which MIC did it give?
A: The MIC was 28.3 µM (≈ 12.5 µg/mL).

Q: Cc1nnc(Sc2c(-c3ccc4ccccc4c3)nc3ccccc3c2-c2ccccc2)s1 was tested. Which MIC did it give?
A: The MIC was 13.5 µM (≈ 6.23 µg/mL).

Q: With Cc1nnc(Sc2c(-c3ccc(-c4ccccc4)cc3)nc3ccccc3c2-c2ccccc2)s1 as the molecule, how does the MIC read?
A: Its MIC is 6.4 µM (≈ 3.12 µg/mL).

Q: c1ccc(-c2nc3ccccc3c(-c3ccccc3)c2Sc2nc3ccccc3s2)cc1 was tested. Which MIC did it give?
A: The MIC was 55.9 µM (≈ 25 µg/mL).

Q: Cc1ccc(-c2nc3ccccc3c(-c3ccccc3)c2Sc2nc3ccccc3s2)cc1 was tested. Which MIC did it give?
A: Its MIC is 54.3 µM (≈ 25 µg/mL).

Q: With Clc1ccc(-c2nc3ccccc3c(-c3ccccc3)c2Sc2nc3ccccc3s2)cc1 as the molecule, how does the MIC read?
A: The MIC was 12.9 µM (≈ 6.21 µg/mL).

Q: Brc1ccc(-c2nc3ccccc3c(-c3ccccc3)c2Sc2nc3ccccc3s2)cc1 was tested. Which MIC did it give?
A: The MIC was 5.9 µM (≈ 3.1 µg/mL).

Q: COc1ccc(-c2nc3ccccc3c(-c3ccccc3)c2Sc2nc3ccccc3s2)cc1 was tested. Which MIC did it give?
A: The MIC was > 52.4 µM.

Q: Which MIC does the source give for c1ccc(-c2c(Sc3nc4ccccc4s3)c(-c3ccc4ccccc4c3)nc3ccccc23)cc1 here?
A: The MIC was 50.3 µM (≈ 25 µg/mL).

Q: How did the MIC turn out when c1ccc(-c2ccc(-c3nc4ccccc4c(-c4ccccc4)c3Sc3nc4ccccc4s3)cc2)cc1 was run?
A: The MIC was 47.2 µM (≈ 24.7 µg/mL).

Q: For c1ccc(-c2nc3ccccc3c(-c3ccccc3)c2Sc2nnnn2-c2ccccc2)cc1, which MIC is on record?
A: The MIC was 54.6 µM (≈ 25 µg/mL).

Q: For Cc1ccc(-c2nc3ccccc3c(-c3ccccc3)c2Sc2nnnn2-c2ccccc2)cc1, which MIC is on record?
A: Its MIC is 53 µM (≈ 25 µg/mL).

Q: For Clc1ccc(-c2nc3ccccc3c(-c3ccccc3)c2Sc2nnnn2-c2ccccc2)cc1, which MIC is on record?
A: Its MIC is 50.8 µM (≈ 25 µg/mL).

Q: For Brc1ccc(-c2nc3ccccc3c(-c3ccccc3)c2Sc2nnnn2-c2ccccc2)cc1, which MIC is on record?
A: Its MIC is 23.3 µM (≈ 12.5 µg/mL).

Q: With COc1ccc(-c2nc3ccccc3c(-c3ccccc3)c2Sc2nnnn2-c2ccccc2)cc1 as the molecule, how does the MIC read?
A: The MIC was 51.2 µM (≈ 25 µg/mL).

Q: c1ccc(-c2c(Sc3nnnn3-c3ccccc3)c(-c3ccc4ccccc4c3)nc3ccccc23)cc1 was tested. Which MIC did it give?
A: Its MIC is 49.2 µM (≈ 25 µg/mL).

Q: For c1ccc(-c2ccc(-c3nc4ccccc4c(-c4ccccc4)c3Sc3nnnn3-c3ccccc3)cc2)cc1, which MIC is on record?
A: The MIC was 46.8 µM (≈ 25 µg/mL).

Q: With CC[C@@H](CO)NCCN[C@@H](CC)CO [ETHAMBUTOL] as the molecule, how does the MIC read?
A: Its MIC is 7.6 µM (≈ 1.55 µg/mL).

Q: Which MIC does the source give for NNC(=O)c1ccncc1 [ISONIAZID] here?
A: The MIC was 0.4 µM (≈ 0.0549 µg/mL).

Q: CO[C@H]1/C=C/O[C@@]2(C)Oc3c(C)c(O)c4c(O)c(c(/C=N/N5CCN(C)CC5)c(O)c4c3C2=O)NC(=O)/C(C)=C\C=C\[C@H](C)[C@H](O)[C@@H](C)[C@@H](O)[C@@H](C)[C@H](OC(C)=O)[C@@H]1C [RIFAMPIN] was tested. Which MIC did it give?
A: Its MIC is 0.1 µM (≈ 0.0823 µg/mL).
